Measured values published in ChEMBL document CHEMBL2010675, “Discovery of GS-9451: an acid inhibitor of the hepatitis C virus NS3/4A protease” (Bioorg Med Chem Lett, 2012).
In brackets after ≈: the same amount, converted by molar mass.

Legend:
[1] = tested on: Hepatitis C virus; assay: Antiviral activity against Hepatitis C virus genotype 1b infected in human Huh cells by luciferase reporter gene based replicon assay; format: functional, organism-based, Hepacivirus hominis
Procedure, shortened: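 EC50 from a cell-based assay in Huh-luc cells carrying a subgenomic HCV genotype 1b replicon, with luciferase reporter read-out.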

[2] = Clearance in dog at 1 mg/kg, iv and 4 mg/kg, po; format: ADME, organism-based, Canis lupus familiaris; conditions: in vivo
Procedure, shortened: (§1)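 Dosed at 1.0 mg/kg iv and 4.0 mg/kg po; plasma drug levels followed to derive iv t1/2, oral AUC, clearance, Vdss and oral bioavailability (F).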

[3] = Half life in dog at 1 mg/kg, iv; format: ADME, organism-based, Canis lupus familiaris; parameters: dose 1 mg/kg, route intravenous; conditions: in vivo; procedure, shortened: as §1
[4] = tested on: Hepatitis C virus; assay: Inhibition of Hepatitis C virus genotype 1b NS3/4A protease; parameters: species or system Hepatitis C virus subtype 1b
[5] = tested on: Canis familiaris; assay: AUC in dog at 4 mg/kg, po; format: ADME, organism-based, Canis lupus familiaris, Plasma; parameters: dose 4 mg/kg, route oral; conditions: in vivo; procedure, shortened: as §1
[6] = Permeability from apical to basolateral side in human Caco2 cells; format: ADME, cell-based; conditions: Caco-2, read-out: permeability
[7] = Permeability from basolateral to apical side in human Caco2 cells; format: ADME, cell-based; conditions: Caco-2, read-out: permeability
[8] = Volume of distribution at steady state in dog at 1 mg/kg, iv and 4 mg/kg, po; format: ADME, organism-based, Canis lupus familiaris; conditions: in vivo, read-out: Vdss; procedure, shortened: as §1
[9] = Thermodynamic solubility of the compound at pH 2.2; format: physicochemical; conditions: buffer, read-out: Therm_solubility
[10] = Thermodynamic solubility of the compound at pH 7.3; format: physicochemical; conditions: buffer, read-out: Therm_solubility
[11] = Oral bioavailability in dog at 4 mg/kg; format: ADME, organism-based, Canis lupus familiaris; conditions: in vivo; procedure, shortened: as §1

EC50 [1] | clearance [2] | half-life [3] | IC50 [4] | AUC [5] | Papp A→B [6] | Papp B→A [7] | Vd [8] | solubility thermodynamic [9] | solubility thermodynamic [10] | bioavailability [11] | Compound
3.2 nM | 0.5 mL/min/kg | 5.8 h | 4.2 nM | 38.3 µM·h | 6.6 ×10⁻⁶ cm/s | 10 ×10⁻⁶ cm/s | 0.21 L/kg | 1900 µM (≈ 1780 µg/mL) | 22 µM (≈ 20.6 µg/mL) | 24% | CC[C@@H]1C[C@]1(NC(=O)[C@@H]1C[C@@H](Oc2cc(-c3csc(NC(C)C)n3)nc3c(Cl)c(OCCN4CCOCC4(C)C)ccc23)CN1C(=O)[C@@H](NC(=O)O[C@@H]1C[C@@H]2C[C@@H]2C1)C(C)(C)C)C(=O)O
3.8 nM | 3.67 mL/min/kg | 2.1 h | 2.9 nM | 8.33 µM·h | 6.1 ×10⁻⁶ cm/s | 30 ×10⁻⁶ cm/s | 0.66 L/kg | > 100 µM | 59 µM (≈ 54.5 µg/mL) | 45% | CC[C@@H]1C[C@]1(NC(=O)[C@@H]1C[C@@H](Oc2cc(-c3csc(NC(C)C)n3)nc3c(Cl)c(OCCN4CC[C@@H](OC)C4)ccc23)CN1C(=O)[C@@H](NC(=O)O[C@@H]1C[C@@H]2C[C@@H]2C1)C(C)(C)C)C(=O)O
5 nM |  |  | 2.6 nM |  | 4.5 ×10⁻⁶ cm/s | 18 ×10⁻⁶ cm/s |  | 20 µM (≈ 16.9 µg/mL) | 57 µM (≈ 48.3 µg/mL) |  | CC[C@@H]1C[C@]1(NC(=O)[C@@H]1C[C@@H](Oc2cc(-c3csc(NC(C)C)n3)nc3c(Cl)c(OC)ccc23)CN1C(=O)[C@@H](NC(=O)O[C@H]1C[C@@H]2[C@H](C1)C2(F)F)C(C)(C)C)C(=O)O
